Measurements: ChEMBL document CHEMBL1629579, “Correlating echinocandin MIC and kinetic inhibition of fks1 mutant glucan synthases for Candida albicans: implications for interpretive breakpoints” (Antimicrob Agents Chemother, 2009)
Values after ≈ are worked out from the molar mass of the structure shown. Numbered stars: 1 amine (or outer) side, 2 acyl side, 3 side chain; on linkers, the order of the positions; unused ones are H or OH. Bridge positions count the residues as written; N and C are the ends. Square brackets hold non-standard residues; d marks the D form. Peptide text beside a SMILES is read from it. * marks the point of attachment. pTerphenylCO(4''-OnC5H11) = CCCCCOc1ccc(-c2ccc(-c3ccc(C(=O)*)cc3)cc2)cc1; Orn(4R-OH,5R-OH) = O=C([C@H](C[C@@H](O)[C@@H](O)N[*:3])N[*:1])[*:2]; hTyr(3S-OH,4S-OH) = N[C@H](C(=O)O)[C@H](O)[C@@H](O)c1ccc(O)cc1; Pro(3S-OH,4S-Me) = C[C@H]1CN[C@H](C(=O)O)[C@H]1O; Hyp = O=C(O)[C@@H]1C[C@@H](O)CN1

Assays:
Candida albicans [1] = assay: Antimicrobial activity against Candida albicans 90028 by M27-A3 method in presence of 50% human serum; type: functional
Summary of the method: (§1)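 Broth microdilution per CLSI M27-A3 in RPMI 1640, done in triplicate on three separate days. Each strain was tested with and without 50% human serum. C. krusei ATCC 6258 and C. parapsilosis ATCC 22019 served as QC strains. Arithmetic means are reported, and geometric means were used for comparison.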

Candida albicans [2] = assay: Antimicrobial activity against Candida albicans 119 harboring FKS1 T1921C mutant gene and FKS1 hotspot1 F641L mutant gene by M27-A3 method in presence of 50% human serum; type: functional; summary of the method: as §1
[3] = Inhibition of Candida albicans 149 1,3-beta-D-glucan synthase subunit FKS1p G1942T mutant
Summary of the method: (§2)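 Enzyme is product-entrapped 1,3-β-D-glucan synthase, enriched from membranes of each strain grown at 37°C with shaking in YPD broth to early stationary phase. Filtration polymerization assay uses [3H]UDPG, started by adding enzyme and run 60 min at 25°C. Echinocandins are added as serial dilutions, with 1% DMSO controls for anidulafungin. IC50 is from a variable-slope sigmoidal fit; values are triplicate arithmetic means.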

Candida albicans [4] = assay: Activity at Candida albicans 5415 1,3-beta-D-glucan synthase subunit FKS1p T1933C mutant
Summary of the method: (§3)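 Product-entrapped 1,3-β-D-glucan synthase from cells grown in YPD at 37°C to early stationary phase. Wells held 50 mM HEPES pH 7.5, 10% glycerol, 1.5 mg/ml BSA, 25 mM KF, 1 mM EDTA, 25 μM GTP-γ-S, 1 μg enzyme and [3H]UDPG (0.015–2 mM). Reactions ran 60 min at 25°C. Vmax and Km came from Lineweaver-Burke plots, in triplicate.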

[5] = Inhibition of Candida albicans 2762 1,3-beta-D-glucan synthase subunit FKS1p T1922C mutant; summary of the method: as §2
Candida albicans [6] = assay: Activity at Candida albicans 1002 1,3-beta-D-glucan synthase subunit FKS1p
Summary of the method: (§4)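 Glucan synthase from cells grown at 37°C with vigorous shaking to early stationary phase in YPD. Membrane enzyme enriched by product entrapment. Serial echinocandin dilutions; ANF controls held 1% DMSO. Reaction started by adding enzyme, run 60 min at 25°C in a filtration polymerization assay, stopped on ice. IC50 from a variable-slope sigmoidal fit; means of three repetitions on separate days.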

Candida albicans [7] = assay: Antimicrobial activity against Candida albicans SC5314 by M27-A3 method; type: functional
Summary of the method: (§5)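 Broth microdilution per CLSI M27-A3 in RPMI 1640, with and without 50% human serum, in triplicate. C. krusei ATCC 6258 and C. parapsilosis ATCC 22019 served as quality-control strains. MIC reported as arithmetic mean of three repetitions on separate days.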

Candida albicans SC5314 = assay: Activity at Candida albicans SC5314 1,3-beta-D-glucan synthase subunit FKS1p; summary of the method: as §4
Candida albicans [8] = assay: Antimicrobial activity against Candida albicans 119 harboring FKS1 T1921C mutant gene and FKS1 hotspot1 F641L mutant gene by M27-A3 method; type: functional; summary of the method: as §1
Candida albicans [9] = assay: Antimicrobial activity against Candida albicans 3795 by M27-A3 method in presence of 50% human serum; type: functional; summary of the method: as §1
[10] = Inhibition of Candida albicans 36082 1,3-beta-D-glucan synthase subunit FKS1p; summary of the method: as §2
Candida albicans [11] = assay: Antimicrobial activity against Candida albicans 177 harboring FKS1 T1922C mutant gene and FKS1 hotspot1 F641S mutant gene by M27-A3 method in presence of 50% human serum; type: functional; summary of the method: as §1
[12] = Inhibition of Candida albicans 121 1,3-beta-D-glucan synthase subunit FKS1p G4082A mutant; summary of the method: as §2
Candida albicans [13] = assay: Activity at Candida albicans 149 1,3-beta-D-glucan synthase subunit FKS1p G1942T mutant; summary of the method: as §3
Candida albicans [14] = assay: Antimicrobial activity against Candida albicans 205 harboring FKS1 T1933C mutant gene and FKS1 hotspot1 S645P mutant gene by M27-A3 method; type: functional; summary of the method: as §1
Candida albicans [15] = assay: Antimicrobial activity against Candida albicans 1002 by M27-A3 method in presence of 50% human serum; type: functional; summary of the method: as §1
Candida albicans [16] = assay: Antimicrobial activity against Candida albicans 90028 by M27-A3 method; type: functional; summary of the method: as §5
[17] = Inhibition of Candida albicans 122 1,3-beta-D-glucan synthase subunit FKS1p C1946A mutant; summary of the method: as §2
Candida albicans [18] = assay: Antimicrobial activity against Candida albicans 89 harboring FKS1 C1934A mutant gene and FKS1 hotspot1 S645Y mutant gene by M27-A3 method in presence of 50% human serum; type: functional; summary of the method: as §1
Candida albicans [19] = assay: Activity at Candida albicans 36082 1,3-beta-D-glucan synthase subunit FKS1p; summary of the method: as §4
Candida albicans [20] = assay: Antimicrobial activity against Candida albicans 90 harboring FKS1 G4082R mutant gene and FKS1 hotspot2 R1361R/H mutant gene by M27-A3 method; type: functional; summary of the method: as §1
Candida albicans [21] = assay: Antimicrobial activity against Candida albicans 194 harboring FKS1 C1934T/G4082R mutant gene and FKS1 hotspot1 S645F mutant gene and FKS1 hotspot2 R1361R/H mutant gene by M27-A3 method in presence of 50% human serum; type: functional; summary of the method: as §1
Candida albicans [22] = assay: Antimicrobial activity against Candida albicans 85 harboring FKS1 C1934T mutant gene and FKS1 hotspot1 S645F mutant gene by M27-A3 method in presence of 50% human serum; type: functional; summary of the method: as §1
Candida albicans [23] = assay: Antimicrobial activity against Candida albicans 121 harboring FKS1 G4082A mutant gene and FKS1 hotspot2 R1361H mutant gene by M27-A3 method in presence of 50% human serum; type: functional; summary of the method: as §1
[24] = Inhibition of Candida albicans 3107 1,3-beta-D-glucan synthase subunit FKS1p; summary of the method: as §2
[25] = Inhibition of Candida albicans A15-10 1,3-beta-D-glucan synthase subunit FKS1p T1933C mutant; summary of the method: as §2
Candida albicans [26] = assay: Activity at Candida albicans 3795 1,3-beta-D-glucan synthase subunit FKS1p; summary of the method: as §4
Candida albicans [27] = assay: Activity at Candida albicans 89 1,3-beta-D-glucan synthase subunit FKS1p C1934A mutant; summary of the method: as §3
Candida albicans [28] = assay: Antimicrobial activity against Candida albicans SC5314 by M27-A3 method in presence of 50% human serum; type: functional; summary of the method: as §1
Candida albicans [29] = assay: Activity at Candida albicans 205 1,3-beta-D-glucan synthase subunit FKS1p T1933C mutant; summary of the method: as §3
[30] = Inhibition of Candida albicans 5415 1,3-beta-D-glucan synthase subunit FKS1p T1933C mutant; summary of the method: as §2
Candida albicans [31] = assay: Antimicrobial activity against Candida albicans 205 harboring FKS1 T1933C mutant gene and FKS1 hotspot1 S645P mutant gene by M27-A3 method in presence of 50% human serum; type: functional; summary of the method: as §1

## CC[C@H](C)C[C@H](C)CCCCCCCCC(=O)N[C@H]1C[C@@H](O)[C@@H](NCCN)NC(=O)[C@@H]2[C@@H](O)CCN2C(=O)[C@H]([C@H](O)CCN)NC(=O)[C@H]([C@H](O)[C@@H](O)c2ccc(O)cc2)NC(=O)[C@@H]2C[C@@H](O)CN2C(=O)[C@H]([C@@H](C)O)NC1=O [CASPOFUNGIN]
Candida albicans [1]
  MIC: 0.25 µg/mL
Candida albicans [2]
  MIC: 8 µg/mL
[3]
  IC50: 68.22 ng/mL (≈ 0.0624 µM)
  Ki: 200 ng/mL (≈ 0.183 µM)
Candida albicans [4]
  Km: 98 µM
  Vmax: 3.12 nmol/min
[5]
  IC50: 910 ng/mL (≈ 0.832 µM)
  Ki: 498.93 ng/mL (≈ 0.456 µM)
Candida albicans [6]
  Km: 122 µM
  Vmax: 5.8 nmol/min
Candida albicans [7]
  MIC: 0.42 µg/mL (≈ 0.384 µM)
Candida albicans SC5314
  Km: 125 µM
  Vmax: 6.72 nmol/min
Candida albicans [8]
  MIC: 2 µg/mL (≈ 1.83 µM)
Candida albicans [9]
  MIC: 0.5 µg/mL
[10]
  IC50: 0.9 ng/mL (≈ 0.000823 µM)
  Ki: 0.95 ng/mL (≈ 0.000869 µM)
Candida albicans [11]
  MIC: 16 µg/mL
[12]
  IC50: 33.72 ng/mL (≈ 0.0308 µM)
  Ki: 308 ng/mL (≈ 0.282 µM)
Candida albicans [13]
  Km: 32 µM
  Vmax: 1.22 nmol/min
Candida albicans [14]
  MIC: 8 µg/mL (≈ 7.32 µM)
Candida albicans [15]
  MIC: 0.5 µg/mL
Candida albicans [16]
  MIC: 0.21 µg/mL (≈ 0.192 µM)
[17]
  IC50: 82.66 ng/mL (≈ 0.0756 µM)
  Ki: 291.67 ng/mL (≈ 0.267 µM)
Candida albicans [18]
  MIC: 8 µg/mL
Candida albicans [19]
  Km: 89 µM
  Vmax: 5.87 nmol/min
Candida albicans [20]
  MIC: 1 µg/mL (≈ 0.915 µM)
Candida albicans [21]
  MIC: 8 µg/mL
Candida albicans [22]
  MIC: 8 µg/mL
Candida albicans [23]
  MIC: 8 µg/mL
[24]
  Ki: 8.79 ng/mL (≈ 0.00804 µM)
[25]
  IC50: 322.4 ng/mL (≈ 0.295 µM)
  Ki: 1358 ng/mL (≈ 1.24 µM)
Candida albicans [26]
  Km: 88 µM
  Vmax: 6.63 nmol/min
Candida albicans [27]
  Km: 61 µM
  Vmax: 2.51 nmol/min
Candida albicans [28]
  MIC: 0.5 µg/mL
Candida albicans [29]
  Km: 116 µM
  Vmax: 5.54 nmol/min
[30]
  IC50: 698.1 ng/mL (≈ 0.639 µM)
  Ki: 2122.49 ng/mL (≈ 1.94 µM)
Candida albicans [31]
  MIC: 8 µg/mL

## CCCCCOc1ccc(-c2ccc(-c3ccc(C(=O)N[C@H]4C[C@@H](O)[C@@H](O)NC(=O)[C@@H]5[C@@H](O)[C@@H](C)CN5C(=O)[C@H]([C@@H](C)O)NC(=O)[C@H]([C@H](O)[C@@H](O)c5ccc(O)cc5)NC(=O)[C@@H]5C[C@@H](O)CN5C(=O)[C@H]([C@@H](C)O)NC4=O)cc3)cc2)cc1 [ANIDULAFUNGIN] ({pTerphenylCO(4''-OnC5H11)}-[Orn(4R-OH,5R-OH)]T[Hyp][hTyr(3S-OH,4S-OH)]T[Pro(3S-OH,4S-Me)]; lactam 1-C)
Candida albicans [1]
  MIC: 0.25 µg/mL
Candida albicans [2]
  MIC: 2 µg/mL
[3]
  IC50: 93.3 ng/mL (≈ 0.0818 µM)
  Ki: 170.55 ng/mL (≈ 0.15 µM)
Candida albicans [4]
  Km: 98 µM
  Vmax: 3.12 nmol/min
[5]
  IC50: 1085 ng/mL (≈ 0.952 µM)
  Ki: 4481.27 ng/mL (≈ 3.93 µM)
Candida albicans [6]
  Km: 122 µM
  Vmax: 5.8 nmol/min
Candida albicans [7]
  MIC: 0.08 µg/mL (≈ 0.0702 µM)
Candida albicans SC5314
  Km: 125 µM
  Vmax: 6.72 nmol/min
Candida albicans [8]
  MIC: 0.16 µg/mL (≈ 0.14 µM)
Candida albicans [9]
  MIC: 0.44 µg/mL
[10]
  IC50: 1.51 ng/mL (≈ 0.00132 µM)
  Ki: 1.43 ng/mL (≈ 0.00125 µM)
Candida albicans [11]
  MIC: 4 µg/mL
[12]
  IC50: 75.99 ng/mL (≈ 0.0666 µM)
  Ki: 84.57 ng/mL (≈ 0.0742 µM)
Candida albicans [13]
  Km: 32 µM
  Vmax: 1.22 nmol/min
Candida albicans [14]
  MIC: 1.33 µg/mL (≈ 1.17 µM)
Candida albicans [15]
  MIC: 0.44 µg/mL
Candida albicans [16]
  MIC: 0.03 µg/mL (≈ 0.0263 µM)
[17]
  IC50: 491 ng/mL (≈ 0.431 µM)
  Ki: 646.07 ng/mL (≈ 0.567 µM)
Candida albicans [18]
  MIC: 8 µg/mL
Candida albicans [19]
  Km: 89 µM
  Vmax: 5.87 nmol/min
Candida albicans [20]
  MIC: 0.25 µg/mL (≈ 0.219 µM)
Candida albicans [21]
  MIC: 8 µg/mL
Candida albicans [22]
  MIC: 8 µg/mL
Candida albicans [23]
  MIC: 8 µg/mL
[24]
  IC50: 3.12 ng/mL (≈ 0.00274 µM)
  Ki: 1.67 ng/mL (≈ 0.00146 µM)
[25]
  IC50: 901 ng/mL (≈ 0.79 µM)
  Ki: 2563.7 ng/mL (≈ 2.25 µM)
Candida albicans [26]
  Km: 88 µM
  Vmax: 6.63 nmol/min
Candida albicans [27]
  Km: 61 µM
  Vmax: 2.51 nmol/min
Candida albicans [28]
  MIC: 0.5 µg/mL
Candida albicans [29]
  Km: 116 µM
  Vmax: 5.54 nmol/min
[30]
  IC50: 1152 ng/mL (≈ 1.01 µM)
  Ki: 4154.11 ng/mL (≈ 3.64 µM)
Candida albicans [31]
  MIC: 8 µg/mL
